Measurements as given in the EternaBench riboswitch data.

Test system: MS2 coat protein
Experiment: apparent Kd, MS2 coat protein; higher = weaker binding; RNA-MaP array
Outline: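 Designed RNAs were transcribed on an Illumina sequencing chip from sequenced DNA templates. They were incubated at room temperature with fluorescently labeled MS2 coat protein at 1.5 nM to 3 μM, for 0.8–1.5 h at the lowest to 10–20 min at the highest concentrations, in Tris-HCl pH 7.5 buffer with KCl, MgCl2, BSA, DTT, tRNA and Tween20, with or without input ligand. Apparent Kd is the median of per-cluster binding-curve fits. Designs measured on fewer than 10 clusters were excluded.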

[1] = designed as: ON switch for flavin mononucleotide, no ligand
[2] = ligand present: flavin mononucleotide, designed as: ON switch for flavin mononucleotide
[3] = designed as: OFF switch for flavin mononucleotide, no ligand
[4] = ligand present: flavin mononucleotide, designed as: OFF switch for flavin mononucleotide

Sequence	apparent Kd [1] [nM]	apparent Kd [2] [nM]	apparent Kd [3] [nM]	apparent Kd [4] [nM]	also measured
UCACAUGAGGAUCACCCAUGUAAAUCACACGACGGUGCUGUCAAGGAUAUGUUACGCUCAGGGCUACAGAAGGUGAUGGUCAAG	52.7	25.2			
UGAUGUAACAGAGGAUAUCACUCAAAUGCGGGCAUGUCGCACAUGUACAUGAGGAUCACCCAUGUUGAGAAGGCUGUGGUGCAA	145	47.5			
AUGAAAAGUACAGGAUAUAUAUAAACACAAAACGGACAUGAGGAUCACCCAUGUUGACGUUGUCAAUAGAAGGGUACCAACACA	26.1	10.7			
CCAUGUAAUGUAAGGAUAUUCCAGGUAAUUACUUUGAAGAAGGUACAUGAGGAUCACCCAUGUGGAAACGAAUG			18.6	64.5	
CCGCCUCGCGUCAGGAUAUGUAACAAUUGUCAAAUACAGAAGGGACAUGAGGAUCACCCAUGUUUACAUACCAA			18	42.2	
UAUAAGGAAGGAUAUAGGCUGCAAAACAUGAGGAUCACCCAUGUGAACCGACGACGCCAACUAGAAGGUCCCUAUG			13.5	12.9	
AAUACACAUGAGGAUCACCCAUGUAAGGAUAUCAAGCAUCAAACAUUAGAGUGAGGAGUGAGAAGGUACAUCAC			20.1	16.3	
GGUCCAAUAGGAUAUACAUGAGGAUCACCCAUGUAAUGGAAGCUCGGGUUUUGGUACUGUAGAAGGAUUGGGAC			25.8	40.9	
UAACGUAGCCGAGGAUAUAGUAGCGAUCAACAGAAACAUGAGGAUCACCCAUGUGCCACAAAAGACUAGAAGGCGGGCAACCCA	15.4	11.2			
CUCUACAUGAGGAUCACCCAUGUAUUAAUACAACUGGGUGCUAGAAGGUGCACUUAAGAAUAGGGCAAGGAUAUAGACCGUUCA			158	77.4	
AUAGAACAUGAGGAUCACCCAUGUAGAAAAUCAGCAGGAUAUGUGAUCACUCCGUAAUUGACAGAAGGGCUAACAA	68.2	28.8			
UUAGCACAUGAGGAUCACCCAUGUCUCGAUACCAGAUAAGUUCCGAUCCCUUGGCAGCGACAAGCUUGCAAACUGCGACUAUUCU					apparent Kd (designed as: ON switch for theophylline, no ligand): 24.7 nM; apparent Kd (ligand present: theophylline, designed as: ON switch for theophylline): 25 nM
UAGCGACAUGAGGAUCACCCAUGUCCCGGCUACUAAGGAUAUGCAGUGAUUGAAAGGAAGGCAGAAGGUAGUGCAG	25.3	12.7			
CCGCGACAUGAGGAUCACCCAUGUGAUUUGACCUCCGGCACGAGAAGGUUCCGACCAAACGGCCGAAAGGAUAUCGUCCCAGAG	64.1	38.6			
UGGGUUACCUCAGGAUAUCGCCUUGUACAUGAGGAUCACCCAUGUAGUAUCGGCCGUGUGUGCAUCGAGAAGGGAGUAACCUUC			75.2	53.5	
GGAACGAUCACUUCUUUAUCUAAGGCGGAUACCAGUCCUCGGUUUGACCCUUGGCAGCCGACAACAUGAGGAUCACCCAUGUUCU					apparent Kd (designed as: OFF switch for theophylline, no ligand): 15.6 nM; apparent Kd (ligand present: theophylline, designed as: OFF switch for theophylline): 20.4 nM
AUUGUCAAGUCGGCCGCCACUUCUGCCAUGGCCACCAGUCGACAUGAGGAUCACCCAUGUCUCUUAAGGACCGGGACUUUCAAUU					apparent Kd (designed as: ON switch for tryptophan, no ligand): 13.2 nM; apparent Kd (ligand present: tryptophan, designed as: ON switch for tryptophan): 12.1 nM
ACGUUCGCGGUAUCCAACCGGUUGUACAAACGAGGACCGGUACGGCCGCCACUCGUGAUUGUACAUGAGGAUCACCCAUGUGGCA					apparent Kd (designed as: OFF switch for tryptophan, no ligand): 17.6 nM; apparent Kd (ligand present: tryptophan, designed as: OFF switch for tryptophan): 17.2 nM
UAACAUGAGGAUCACCCAUGUAACCAUCUCCAAGUCGGUAGGCAGGAUAUGUACAUAAUGGAAGAACAGAAGGGCCGGUCCGAG	31.1	9.9			
CUCGUACAUGAGGAUCACCCAUGUCAGGAUAUUACUGUCGAGUCCAAAACUAGAAAGGUAAGAAGGGACACAUU			13.3	17.8	
AGCUCGUAGACAUGAGGAUCACCCAUGUAGAUCAAGAAAUUCAAGGAUAUUGGGAGUAAGCCGUGCAAGAAGGUGAGACUAGAU	57	45.2			
UUUACACACUCAGGAUAUGAAUUCAAUUUAUCGGGCCGCUAACAUGAGGAUCACCCAUGUAACAUUCAGAAGGGAGAAGAGCCA			17.5	13.7	
UAUCGGGCAGGAUAUACAUGCGAUUACACUCUUCGGAAAGUACAUGAGGAUCACCCAUGUAGAAGGGCCAAGUG			10.4	11	
GCCCUGUGACUAGGAUAUGCCGGGAAACACAUCGCAGAAGGAGUCCACUCAUGUCGACAUGAGGAUCACCCAUGUACCAGGGUU			40.6	29.9	
CCAUGAAGCGAGGAUAUUCUCACUGCCAAGUUGGAAGAAGGCGCUACAUGAGGAUCACCCAUGUAGUCAGUCCG			5.07	5.32	
